Columns and labels:
[1] = Caco-2 membrane permeability studies; assay type: in vitro ADME; conditions: for cellular permeability: Caco-2 cells; for efflux ratio: human, Caco-2
[2] = Pharmacokinetic studies in mice; assay type: in vivo, mouse; conditions: 24 h experiments (31: 8 h experiment); for Clobs: mice; for half-life: female, C57BL/6, mouse, plasma, T1/2, mice
panel of kinases = assay: Kinase profiling; assay type: biochemical
[3] = test system: MLL-AF9 transformed murine bone marrow cells; assay: MTT cell viability assay in MLL-AF9 transformed murine bone marrow cells; assay type: cell-based; conditions: for SI, selectivity index: ratio of GI50 values measured in HM-2 cells (control cell line) and MLL-AF9 transformed cells; for GI50: read-out: GI50 MLL-AF9, MTT cell viability assay, 7 days of treatment
panel of GPCRs = assay: GPCR profiling
HL-60 cells = assay: MTT cell viability assay in HL-60 control cell line; assay type: cell-based, human; conditions: up to 6 μM, 7 days
How it was run: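 MTT viability over 7 days at 37 °C. Cells were grown in RPMI-1640 with 10% FBS, penicillin/streptomycin and NEAA, then seeded at 2 × 10^5/mL (HL-60) or 1 × 10^5/mL (MV4;11, MOLM-13). They were treated with test compound or 0.25% DMSO. On day 4 the medium was changed, viable cells were reset to the starting density, and compound was resupplied. Absorbance was read at 570 nm in quadruplicate, with runs repeated 2–3 times; mean and SD are reported.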

[4] = test system: Hoxa9/Meis1 (HM-2) transformed murine bone marrow cells; assay: MTT cell viability assay in Hoxa9/Meis1; assay type: cell-based; conditions: up to 6 μM, 7 days
[5] = Phase II metabolism, detection of glucuronidation in blood plasma; assay type: in vivo, mouse; conditions: blood plasma after iv administration, 15 mg/kg
How it was run: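 Test compound was given iv at 15 mg/kg to mice. Glucuronide was detected in blood plasma by LC–MS/MS in positive-ion MRM mode, following the same handling used for the pharmacokinetic study.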

MV4;11 tumors = assay: MV4; assay type: in vivo, mouse; conditions: 45 mg/kg, once daily via ip, 2 weeks
[6] = test system: Hoxa9, Meis1 and Itgam expression in MLL-AF9 transformed BMCs; assay: qRT-PCR gene expression in MLL-AF9 transformed murine bone marrow cells; assay type: cell-based; conditions: 6 days of treatment
How it was run: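 MLL-AF9-transformed murine bone marrow cells were treated for 6 days, and expression was then quantified by qRT-PCR. Itgam was normalised to 18S rRNA, and Hoxa9 and Meis1 to β-actin, each relative to DMSO-treated cells. Values are mean ± SD, n = 2.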

menin = biological target: T1, menin (Homo sapiens, UniProt O00255); assay: Isothermal titration calorimetry, binding to menin
T1 sequence (O00255 1-610): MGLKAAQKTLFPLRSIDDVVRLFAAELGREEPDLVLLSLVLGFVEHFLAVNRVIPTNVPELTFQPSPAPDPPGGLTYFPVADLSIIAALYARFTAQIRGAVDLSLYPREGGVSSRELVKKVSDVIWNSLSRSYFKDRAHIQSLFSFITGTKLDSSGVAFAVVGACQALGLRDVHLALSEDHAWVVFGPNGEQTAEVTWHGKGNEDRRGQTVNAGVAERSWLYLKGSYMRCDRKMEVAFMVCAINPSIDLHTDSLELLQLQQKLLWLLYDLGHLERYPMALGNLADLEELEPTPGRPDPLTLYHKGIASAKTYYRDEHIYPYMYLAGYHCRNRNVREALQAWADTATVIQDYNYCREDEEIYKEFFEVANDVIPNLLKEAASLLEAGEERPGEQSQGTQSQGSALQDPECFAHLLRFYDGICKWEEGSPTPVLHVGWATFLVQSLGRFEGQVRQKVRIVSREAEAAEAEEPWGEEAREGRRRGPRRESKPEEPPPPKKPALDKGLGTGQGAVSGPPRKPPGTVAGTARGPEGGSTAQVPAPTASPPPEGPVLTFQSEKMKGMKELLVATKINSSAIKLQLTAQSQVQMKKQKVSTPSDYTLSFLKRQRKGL

For `N#Cc1cc2cc(CN3CCC(Nc4ncnc5sc(CC(F)(F)F)cc45)CC3)ccc2n1CC(O)CO` (racemic) [3-(RS)], the cellular permeability [1] was “poor cellular permeability”.

In the case of `CO[C@@H](CO)Cn1c(C#N)cc2cc(CN3CCC(Nc4ncnc5sc(CC(F)(F)F)cc45)CC3)ccc21` [4-(R)], the efflux ratio [1] is reported as > 20.

In the case of `N#Cc1cc2cc(CN3CCC(Nc4ncnc5sc(CC(F)(F)F)cc45)CC3)ccc2[nH]1` [Compound 1, 5-((4-((6-(2,2,2-Trifluoroethyl)thieno[2,3-d]pyrimidin-4-yl)-amino)piperidin-1-yl)methyl)-1H-indole-2-carbonitrile], the Clobs ([2]; iv, 15 mg/kg) is reported as 38.1 mL/min/kg, the “off-target activity on a panel of kinases” value (panel of kinases) is reported as “did not show substantial off-target activity” and the “SI, selectivity index” value [3] is reported as < 6. For the same compound, the “off-target activity on a panel of GPCRs” value (panel of GPCRs) was “did not show substantial off-target activity”.

In the case of `N#Cc1cc2cc(CN3CCC(Nc4ncnc5sc(CC(F)(F)F)cc45)CC3)ccc2n1CC(N)=O` [Compound 7, 2-(2-Cyano-5-((4-((6-(2,2,2-trifluoroethyl)thieno[2,3-d]-pyrimidin-4-yl)amino)piperidin-1-yl)methyl)-1H-indol-1-yl)-acetamide], the cellular permeability [1] is reported as “poor cellular permeability” and the efflux ratio [1] is reported as > 90.

With `Cc1c(CN2CCC(Nc3ncnc4sc(CC(F)(F)F)cc34)CC2)c(O)cc2[nH]c(C#N)cc12` [Compound 20, 6-Hydroxy-4-methyl-5-((4-((6-(2,2,2-trifluoroethyl)thieno-[2,3-d]pyrimidin-4-yl)amino)piperidin-1-yl)methyl)-1H-indole-2-carbonitrile] the Clobs ([2]; iv, 15 mg/kg) was 44.1 mL/min/kg, the GI50 [3] was < 200 nM and the cellular permeability [1] was “relatively high to moderate cellular permeability”.

For `COc1cc2[nH]c(C#N)cc2c(C)c1CN1CCC(Nc2ncnc3sc(CC(F)(F)F)cc23)CC1` [Compound 21, 6-Methoxy-4-methyl-5-((4-((6-(2,2,2-trifluoroethyl)thieno-[2,3-d]pyrimidin-4-yl)amino)piperidin-1-yl)methyl)-1H-indole-2-carbonitrile], the Clobs ([2]; iv, 15 mg/kg) was 26.6 mL/min/kg, the GI50 [3] was 100 nM and the cellular permeability [1] was “relatively high to moderate cellular permeability”.

In the case of `Cc1c(CN2CCC(Nc3ncnc4sc(CC(F)(F)F)cc34)CC2)ccc2c1cc(C#N)n2CC(N)=O` [Compound 25, 2-(2-Cyano-4-methyl-5-((4-((6-(2,2,2-trifluoroethyl)thieno-[2,3-d]pyrimidin-4-yl)amino)piperidin-1-yl)methyl)-1H-indol-1-yl)acetamide], the cellular permeability [1] is reported as “poor cellular permeability”.

Work on `N#Cc1cc2cc(CN3CCC(Nc4ncnc5sc(CC(F)(F)F)cc45)CC3)c(O)cc2n1Cc1cn[nH]c1` [Compound 27, 1-((1H-Pyrazol-4-yl)methyl)-6-hydroxy-5-((4-((6-(2,2,2-trifluoroethyl)thieno[2,3-d]pyrimidin-4-yl)amino)piperidin-1-yl)methyl)-1H-indole-2-carbonitrile] yielded a half-life ([2]; iv, 15 mg/kg, iv, 15 mg/kg) of ~1.6 h, a half-life ([2]; po, 30 mg/kg, po, 30 mg/kg) of 1.6 h and a Clobs ([2]; iv, 15 mg/kg) of 14.0 mL/min/kg. The “effect on growth of control cell line HL-60” value (HL-60 cells) was “no effect”, the “effect on growth of control cell line HM-2” value [4] was “no effect” and the “phase II metabolism” value [5] was “undergoes glucuronidation”. For the same compound, the “reduction in the MV4;11 tumor volume” value (MV4;11 tumors) was “about 80%”, the “reduction of the body weight” value (MV4;11 tumors) was “less than 10%” and the “expression level of Itgam (differentiation marker)” value [6] was “marked increase”. The “SI, selectivity index” value [3] was > 100 and the “ligand efficiency index (LE)” value (menin) was 0.28.

With `COc1cc2c(cc(C#N)n2Cc2cn[nH]c2)c(C)c1CN1CCC(Nc2ncnc3sc(CC(F)(F)F)cc23)CC1` [Compound 31, 1-((1H-Pyrazol-4-yl)methyl)-6-methoxy-4-methyl-5-((4-((6-(2,2,2-trifluoroethyl)thieno[2,3-d]pyrimidin-4-yl)amino)-piperidin-1-yl)methyl)-1H-indole-2-carbonitrile] the Clobs ([2]; iv, 15 mg/kg) was 15.0 mL/min/kg and the GI50 [3] was < 200 nM.

— paper PMC5092235 (Journal of medicinal chemistry, 2016)
